Test results taken from ChEMBL document CHEMBL1154770, “Betulinic acid derivatives as human immunodeficiency virus type 2 (HIV-2) inhibitors” (J Med Chem, 2009).
pIC50: −log10 of the molar value. The source made the active and inactive calls. The rule behind the calls is not given here.

What was measured:
[1] = system: Human immunodeficiency virus 1; test: Antiviral activity against HIV1 NL4-3 infected in human TZM-b1 cells assessed as reduction in luciferase activity after 2 days by luciferase reporter gene assay; format: functional, cell-based; details: Human immunodeficiency virus 1, NL4-3, TZM-b1, 48 h
How it was run: (§1)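 Single-round infection of TZM-bl cells with 200 TCID50 of virus in the presence of graded compound concentrations. After 2 days, the medium was removed and Bright Glo reagent was added to read luciferase luminescence (RLU). IC50 is the concentration giving 50% reduction of luciferase activity relative to virus control wells.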

[2] = Cytotoxicity against human TZM-b1 cells after 2 days; format: cell-based; details: read-out: TC50
[3] = Selectivity index, ratio of TC50 for human TZM-b1 cells to IC50 for HIV2 KR X3 infected in human TZM-b1 cells; format: toxicity, cell-based; details: TZM-b1 cells infected with HIV2 KR X3, read-out: Selectivity Index
How it was run: (§2)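 TC50 from 2-day CytoTox-Glo viability assay of compound-treated TZM-bl cells, divided by IC50 from single-round TZM-bl infection (200 TCID50 HIV-1 NL4-3 or HIV-2 KR.X3, 2-day luciferase read, 50% RLU reduction versus virus control).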

[4] = Antiviral activity against HIV2 KR X3 infected in human TZM-b1 cells assessed as reduction in luciferase activity after 2 days by luciferase reporter gene assay; format: functional, cell-based, Human immunodeficiency virus type 2 (isolate KR); details: Human immunodeficiency virus 2, X3, TZM-b1, 48 h; how it was run: as §1
[5] = Selectivity index, ratio of TC50 for human TZM-b1 cells to IC50 for HIV1 NL4-3 infected in human TZM-b1 cells; format: toxicity, cell-based; details: TZM-b1 cells infected with HIV1 NL4-3, read-out: Selectivity Index; how it was run: as §2
[6] = Ratio of IC50 for HIV2 KR X3 infected in human TZM-b1 cells to IC50 for HIV1 NL4-3 infected in human TZM-b1 cells; format: functional
How it was run: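 IC50s from single-round TZM-bl infection with 200 TCID50 HIV-1 NL4-3 or HIV-2 KR.X3, graded compound concentrations, 2-day luciferase (Bright Glo) read-out; IC50 = 50% RLU reduction versus virus control; ratio of HIV-2 to HIV-1 IC50.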

TZM-b1 [7] = test: Antiviral activity against HIV2 KR X3 infected in human TZM-b1 cells after 2 days by luciferase reporter gene assay; format: functional, cell-based; details: Human immunodeficiency virus type 2 (isolate KR); how it was run: as §1
TZM-b1 [8] = test: Antiviral activity against HIV2 KR X3 harboring V3 loop of HIV1 YU-2 infected in human TZM-b1 cells after 2 days by luciferase reporter gene assay; format: functional, cell-based; details: Human immunodeficiency virus type 2 (isolate KR); how it was run: as §1
TZM-b1 [9] = test: Inhibition of HIV1 YU-2 gp120 V3 loop assessed as inhibition of HIV2 KR X3 replication in human TZM-b1 cells; format: cell-based; details: Human immunodeficiency virus type 1 (isolate YU2)
How it was run: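 Single-round infection of TZM-bl cells with 200 TCID50 of HIV-2 KR.X3 chimera carrying the HIV-1 YU2 V3 loop (KR.X3-YU2/V3), in presence of graded compound concentrations. After 2 days medium removed, Bright Glo added, luciferase luminescence read; IC50 = concentration halving RLU versus virus-control wells.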

[10] = system: HIV-1 NL4-3 (human immunodeficiency virus 1); test: Antiviral activity against HIV1 NL4-3 infected in human TZM-b1 cells after 2 days by luciferase reporter gene assay; details: Human immunodeficiency virus 1, NL4-3, TZM-b1, 48 h

## C=C(C)[C@@H]1CC[C@]2(C(=O)NCCCCCCNC(=O)CC(=O)O)CC[C@]3(C)[C@H](CC[C@@H]4[C@@]5(C)CC[C@H](O)C(C)(C)[C@@H]5CC[C@]43C)[C@@H]12
[1]
  pIC50: 6.36
[2]
  CC50 at 48 h: 34600 nM
[3]
  selectivity ratio: < 2

## C=C(C)[C@@H]1CC[C@]2(C(=O)NCCCCCCCC(=O)O)CC[C@]3(C)[C@H](CC[C@@H]4[C@@]5(C)CC[C@H](O)C(C)(C)[C@@H]5CC[C@]43C)[C@@H]12
[1]
  pIC50: 6.08
[2]
  CC50 at 48 h: 34200 nM
[3]
  selectivity ratio: < 2

## Cc1cn([C@H]2C[C@H](N=[N+]=[N-])[C@@H](CO)O2)c(=O)[nH]c1=O [ZIDOVUDINE]
[4]
  pIC50: 7.16

## C=C(C)[C@@H]1CC[C@]2(C(=O)O)CC[C@]3(C)[C@H](CC[C@@H]4[C@@]5(C)CC[C@H](OC(=O)CC(C)(C)C(=O)O)C(C)(C)[C@@H]5CC[C@]43C)[C@@H]12 [BEVIRIMAT]
[1]
  pIC50: 6.89
[2]
  CC50 at 48 h: > 30000 nM
[3]
  selectivity ratio: < 2

## C=C(C)[C@@H]1CC[C@]2(C(=O)NCCCCCC(=O)N[C@@H](Cc3ccc(O)cc3)C(=O)O)CC[C@]3(C)[C@H](CC[C@@H]4[C@@]5(C)CC[C@H](O)C(C)(C)[C@@H]5CC[C@]43C)[C@@H]12
[4]
  pIC50: 6.64
[2]
  CC50 at 48 h: 54600 nM
[5]
  selectivity ratio: < 2

## C=C(C)[C@@H]1CC[C@]2(C(=O)NCCCCCC(=O)NCC(=O)NCC(=O)O)CC[C@]3(C)[C@H](CC[C@@H]4[C@@]5(C)CC[C@H](O)C(C)(C)[C@@H]5CC[C@]43C)[C@@H]12
[1]
  pIC50: < 4.24
[4]
  pIC50: 5.77
[2]
  CC50 at 48 h: > 58000 nM

## C=C(C)[C@@H]1CC[C@]2(C(=O)NCCCCCNC(C)=O)CC[C@]3(C)[C@H](CC[C@@H]4[C@@]5(C)CC[C@H](O)C(C)(C)[C@@H]5CC[C@]43C)[C@@H]12
[2]
  CC50 at 48 h: 13900 nM
[3]
  selectivity ratio: < 2
[5]
  selectivity ratio: < 2

## C=C(C)[C@@H]1CC[C@]2(C(=O)NCCCCCCC(=O)NCC(=O)O)CC[C@]3(C)[C@H](CC[C@@H]4[C@@]5(C)CC[C@H](O)C(C)(C)[C@@H]5CC[C@]43C)[C@@H]12
[1]
  pIC50: 5.39
[4]
  pIC50: 6.38
[2]
  CC50 at 48 h: > 63000 nM

## C=C(C)[C@@H]1CC[C@]2(C(=O)NCCCCCC(=O)N3CCC[C@H]3C(=O)O)CC[C@]3(C)[C@H](CC[C@@H]4[C@@]5(C)CC[C@H](O)C(C)(C)[C@@H]5CC[C@]43C)[C@@H]12
[1]
  pIC50: 4.29
[4]
  pIC50: 6.20
[2]
  CC50 at 48 h: > 60000 nM

## C=C(C)[C@@H]1CC[C@]2(C(=O)NCCCCCCCC(=O)NC(CC(C)C)[C@H](O)CC(=O)O)CC[C@]3(C)[C@H](CC[C@@H]4[C@@]5(C)CC[C@H](O)C(C)(C)[C@@H]5CC[C@]43C)[C@@H]12 (single isomer, unassigned)
[1]
  pIC50: 7.38
[4]
  pIC50: 5.54
[2]
  CC50 at 48 h: 33200 nM
[6]
  Ratio IC50: 70

## C=C(C)[C@@H]1CC[C@]2(C(=O)NCCCCCC(=O)N[C@@H](C)C(=O)O)CC[C@]3(C)[C@H](CC[C@@H]4[C@@]5(C)CC[C@H](O)C(C)(C)[C@@H]5CC[C@]43C)[C@@H]12
[1]
  pIC50: 4.31
[4]
  pIC50: 6.43
[2]
  CC50 at 48 h: > 63000 nM

## C=C(C)[C@@H]1CC[C@]2(C(=O)NCCCCCC(=O)NCC(=O)O)CC[C@]3(C)[C@H](CC[C@@H]4[C@@]5(C)CC[C@H](O)C(C)(C)[C@@H]5CC[C@]43C)[C@@H]12
[1]
  pIC50: 4.46
[4]
  pIC50: 6.46
[2]
  CC50 at 48 h: > 64000 nM
TZM-b1 [7]
  Activity: Dose-dependent effect
TZM-b1 [8]
  Activity: Dose-dependent effect
TZM-b1 [9]
  Activity: Active
[10]
  pIC50: 6.46

## C=C(C)[C@@H]1CC[C@]2(C(=O)NCCCCC(=O)O)CC[C@]3(C)[C@H](CC[C@@H]4[C@@]5(C)CC[C@H](O)C(C)(C)[C@@H]5CC[C@]43C)[C@@H]12
[1]
  pIC50: 4.48
[4]
  pIC50: 6.77
[2]
  CC50 at 48 h: > 72000 nM

## C=C(C)[C@@H]1CC[C@]2(C(=O)NCCCC(=O)NCC(=O)O)CC[C@]3(C)[C@H](CC[C@@H]4[C@@]5(C)CC[C@H](O)C(C)(C)[C@@H]5CC[C@]43C)[C@@H]12
[4]
  pIC50: 5.43
[2]
  CC50 at 48 h: > 67000 nM
[5]
  selectivity ratio: < 2

## C=C(C)[C@@H]1CC[C@]2(C(=O)NCCCCCCCC(=O)NCC(=O)O)CC[C@]3(C)[C@H](CC[C@@H]4[C@@]5(C)CC[C@H](O)C(C)(C)[C@@H]5CC[C@]43C)[C@@H]12
[1]
  pIC50: 6.92
[4]
  pIC50: 6.19
[2]
  CC50 at 48 h: 15800 nM

## C=C(C)[C@@H]1CC[C@]2(C(=O)NCCCCCCCCNC(C)=O)CC[C@]3(C)[C@H](CC[C@@H]4[C@@]5(C)CC[C@H](O)C(C)(C)[C@@H]5CC[C@]43C)[C@@H]12
[1]
  pIC50: 6.85
[2]
  CC50 at 48 h: > 64000 nM
[3]
  selectivity ratio: < 2

## C=C(C)[C@@H]1CC[C@]2(C(=O)NCCCCCCC(=O)O)CC[C@]3(C)[C@H](CC[C@@H]4[C@@]5(C)CC[C@H](O)C(C)(C)[C@@H]5CC[C@]43C)[C@@H]12
[1]
  pIC50: 4.95
[4]
  pIC50: 5.35
[2]
  CC50 at 48 h: 36200 nM

## C=C(C)[C@@H]1CC[C@]2(C(=O)NCCCCCCCNC(C)=O)CC[C@]3(C)[C@H](CC[C@@H]4[C@@]5(C)CC[C@H](O)C(C)(C)[C@@H]5CC[C@]43C)[C@@H]12
[1]
  pIC50: 7.42
[2]
  CC50 at 48 h: > 66000 nM
[3]
  selectivity ratio: < 2
[10]
  pIC50: 7.42

## C=C(C)[C@@H]1CC[C@]2(C(=O)NCCCCCCNC(C)=O)CC[C@]3(C)[C@H](CC[C@@H]4[C@@]5(C)CC[C@H](O)C(C)(C)[C@@H]5CC[C@]43C)[C@@H]12
[1]
  pIC50: 7.57
[2]
  CC50 at 48 h: 48100 nM
[3]
  selectivity ratio: < 2
[10]
  pIC50: 7.57

## C=C(C)[C@@H]1CC[C@]2(C(=O)NCCCCC(=O)NCC(=O)O)CC[C@]3(C)[C@H](CC[C@@H]4[C@@]5(C)CC[C@H](O)C(C)(C)[C@@H]5CC[C@]43C)[C@@H]12
[4]
  pIC50: 5.59
[2]
  CC50 at 48 h: > 65000 nM
[5]
  selectivity ratio: < 2

## C=C(C)[C@@H]1CC[C@]2(C(=O)O)CC[C@]3(C)[C@H](CC[C@@H]4[C@@]5(C)CC[C@H](O)C(C)(C)[C@@H]5CC[C@]43C)[C@@H]12 [BETULINIC ACID]
[2]
  CC50 at 48 h: > 80000 nM
[3]
  selectivity ratio: < 2
[5]
  selectivity ratio: < 2

## C=C(C)[C@@H]1CC[C@]2(C(=O)NCCCCCC(=O)O)CC[C@]3(C)[C@H](CC[C@@H]4[C@@]5(C)CC[C@H](O)C(C)(C)[C@@H]5CC[C@]43C)[C@@H]12
[1]
  pIC50: 5.70
[4]
  pIC50: 6.82
[2]
  CC50 at 48 h: > 70000 nM

## C=C(C)[C@@H]1CC[C@]2(C(=O)NCCCC(=O)O)CC[C@]3(C)[C@H](CC[C@@H]4[C@@]5(C)CC[C@H](O)C(C)(C)[C@@H]5CC[C@]43C)[C@@H]12
[4]
  pIC50: 5.55
[2]
  CC50 at 48 h: 31200 nM
[5]
  selectivity ratio: < 2
